Active and inactive are the calls of the source. The calls are words filed in the database; no cut-off is given here.
What was measured:
[1] = system: DU-145; assay: Antiproliferative activity against human DU145 after 48 hrs by SRB assay; assay type: functional, cell-based; settings: DU-145, 48 h
[2] = system: K562; assay: Antiproliferative activity against human K562 after 48 hrs by SRB assay; assay type: functional, cell-based; settings: K562, 48 h
[3] = system: CHO-TAX 5-6; assay: Antiproliferative activity against paclitaxel-resistant CHO-TAX 5-6 cells after 48 hrs by SRB assay; assay type: functional, cell-based; settings: Cricetulus griseus, CHO-TAX 5-6, 48 h
In short: (§1)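 Adherent cells were seeded per line (e.g. HT-29 5000, M21 3500, MCF7 7500, CHO and CHO-VV 3-2 and CHO-TAX 5-6 1000 cells/well) and grown 24 h at 37 °C, 5% CO₂. DMSO-solubilized drug was diluted in medium and added at 1000–0.98 nM for 48 h. Cells were fixed with cold 10% TCA and stained with 0.1% sulforhodamine B, with absorbance read at 530–565 nm.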

[4] = system: L1210; assay: Antiproliferative activity against mouse L1210 after 48 hrs by SRB assay; assay type: functional, cell-based; settings: L1210, 48 h
[5] = system: MDA-MB-231; assay: Displacement of N,N'-ethylenebis(iodoacetamide) from beta-tubulin colchicine-binding site in human MDA-MB-231 cells at 1000 times IC50 preincubated for 2 hrs before N,N'-ethylenebis(iodoacetamide) addition measured after 1.5 hrs by chemiluminescence assay; assay type: cell-based
In short: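 EBI (100, final) was added for 1.5 h at 37 °C with drug present; control was 0.5% DMSO. Sonicated lysates (20 µg protein) were run on 10% SDS-PAGE and blotted with anti-β-tubulin TUB 2.1. The β-tubulin–EBI adduct was scored by ECL.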

[6] = system: CHO-TAX 5-6; assay: Ratio of IC50 for paclitaxel-resistant CHO-TAX 5-6 cells to IC50 for CHO cells; assay type: functional, Cricetulus griseus
In short: (§2)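 Each ratio is the IC50 in the resistant line divided by the IC50 in its parental line (CHO for CHO-TAX 5-6 and CHO-VV 3-2; CEM for CEM-VLB).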

[7] = system: HT-1080; assay: Antiproliferative activity against human HT1080 after 48 hrs by SRB assay; assay type: functional, cell-based; settings: HT-1080, 48 h; in short: as §1
[8] = system: MCF7; assay: Antiproliferative activity against human MCF7 cells after 48 hrs by SRB assay; assay type: functional, cell-based; settings: MCF7, 48 h; in short: as §1
[9] = Antiproliferative activity against mouse P388D1 after 48 hrs by SRB assay; settings: P388D1, 48 h
[10] = system: M21; assay: Disruption of cytoskeleton microtubule structure of human M21 cells at 5 times IC50 after 16 hrs by indirect immunofluorescence assay; assay type: functional, cell-based
In short: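 Cells were fixed in 3.7% formaldehyde, permeabilized with saponin, and stained with anti-β-tubulin TUB 2.1, Alexa-488 anti-mouse secondary and DAPI. Fluorescence microscopy was used for imaging.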

[11] = system: HT-1080; assay: Antitumor activity against human HT1080 cells xenografted in chicken chorioallantoic membrane assessed as inhibition of tumor growth at 3 ug, iv measured on day 17 by CAM assay; assay type: functional
In short: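 Fertilized chicken eggs were incubated 10 days, then 3.5 × 10⁵ HT-1080 cells/egg were applied to the exposed chorioallantoic membrane. On day 11, drug was given iv in DMSO diluted in excipient (ethanol:cremophor:PBS 6.25:6.25:87.5). Read-out was tumor wet weight as % of untreated eggs, plus chick mortality. Data were pooled from two independent experiments of 10–12 eggs each.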

[12] = system: CCRF-CEM; assay: Antiproliferative activity against human CEM after 48 hrs by SRB assay; assay type: functional, cell-based
[13] = Antiproliferative activity against mouse B16F0 after 48 hrs by SRB assay
[14] = system: HT-29; assay: Antiproliferative activity against human HT-29 cells after 48 hrs by SRB assay; assay type: functional, cell-based; settings: HT-29, 48 h; in short: as §1
[15] = system: M21; assay: Cell cycle arrest in human M21 cells assessed as accumulation at G2/M phase at 5 times IC50 after 24 hrs using propidium iodide staining by flow cytometric analysis (reference value: 9%); assay type: functional
In short: (§3)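 Cells were trypsinized, fixed in ice-cold ethanol, treated with RNase, and stained with propidium iodide (1 mg/mL stock) for 1 h on ice. Cell-cycle distribution was measured by flow cytometry.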

[16] = system: CHO-VV 3-2; assay: Antiproliferative activity against colchicine and vinblastine-resistant CHO-VV 3-2 cells after 48 hrs by SRB assay; assay type: functional, cell-based; settings: Cricetulus griseus, CHO-VV 3-2, 48 h; in short: as §1
[17] = system: M21; assay: Antiproliferative activity against human M21 cells after 48 hrs by SRB assay; assay type: functional, cell-based; settings: M21, 48 h; in short: as §1
[18] = system: M21; assay: Cell cycle arrest in human M21 cells assessed as accumulation at S phase at 5 times IC50 after 24 hrs using propidium iodide staining by flow cytometric analysis (reference value: 30%); assay type: functional; in short: as §3
[19] = system: CCRF-CEM; assay: Ratio of IC50 for human multidrug-resistant CEM/VLB cells to IC50 for human CEM cells; assay type: functional; in short: as §2
[20] = Antiproliferative activity against human multidrug-resistant CEM/VLB cells after 48 hrs by SRB assay; assay type: functional
[21] = system: SK-OV-3; assay: Antiproliferative activity against human SKOV3 after 48 hrs by SRB assay; assay type: functional, cell-based; settings: SK-OV-3, 48 h; in short: as §1
[22] = system: CHO-VV 3-2; assay: Ratio of IC50 for colchicine and vinblastine-resistant CHO-VV 3-2 cells to IC50 for CHO cells; assay type: functional, Cricetulus griseus; in short: as §2
[23] = system: M21; assay: Cell cycle arrest in human M21 cells assessed as accumulation at G0/G1 phase at 5 times IC50 after 24 hrs using propidium iodide staining by flow cytometric analysis (reference value: 61%); assay type: functional; in short: as §3
[24] = Toxicity against fertilized chicken embryo assessed as mortality at 3 ug, iv by CAM assay; assay type: organism-based, Gallus gallus; settings: in vivo, read-out: Activity
In short: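 HT-1080 fibrosarcoma cells (3.5 × 10⁵ cells/egg) grafted onto the chorioallantoic membrane of fertilized chicken eggs (10 days preincubation). On day 11, drug in DMSO diluted into excipient (ethanol:cremophor:PBS 6.25:6.25:87.5) given iv at 3 µg per egg. Chick mortality recorded over 7-day tumor growth period. Untreated eggs as negative controls and for normalization. Cumulative results from two independent experiments, 10–12 eggs each.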

[25] = system: CHO; assay: Antiproliferative activity against Chinese hamster CHO after 48 hrs by SRB assay; settings: Cricetulus griseus
[26] = system: MDA-MB-231; assay: Antiproliferative activity against human MDA-MB-231 after 48 hrs by SRB assay; assay type: functional, cell-based; settings: MDA-MB-231, 48 h

| Structure (SMILES) | IC50 [1] | IC50 [2] | IC50 [3] | IC50 [4] | Activity [5] | Ratio IC50 [6] | IC50 [7] | IC50 [8] | IC50 [9] | Activity [10] | IC50 [12] | IC50 [13] | IC50 [14] | Activity [15] | IC50 [16] | IC50 [17] | Activity [18] | Ratio IC50 [19] | IC50 [20] | IC50 [21] | further results |
| --- | --- | --- | --- | --- | --- | --- | --- | --- | --- | --- | --- | --- | --- | --- | --- | --- | --- | --- | --- | --- | --- |
| O=C1NCCN1c1ccc(S(=O)(=O)Nc2ccc3[nH]ccc3c2)cc1 | 1370 nM | 340 nM | 640 nM | 260 nM | Active | 0.49 | 230 nM | 170 nM | 520 nM | Active | 410 nM | 770 nM | 130 nM | 51% | 1860 nM | 87 nM | 22% | 12 | 4840 nM | 280 nM | inhibition [11]: inactive; Ratio IC50 [22]: 1.4; Activity [23]: 27%; mortality [24]: 8%; IC50 [25]: 1310 nM; IC50 [26]: 3600 nM |
| O=C1NCCN1c1ccc(S(=O)(=O)Nc2cccc(Br)c2)cc1 | 340 nM | 87 nM | 76 nM | 99 nM | Active | 0.3 | 170 nM | 100 nM | 90 nM | Active | 110 nM | 270 nM | 77 nM | 78% | 270 nM | 59 nM | 20% | 2.3 | 250 nM | 170 nM | growth inhibition (GI) [11]: 19%; Ratio IC50 [22]: 1.1; Activity [23]: 2%; mortality [24]: 24%; IC50 [25]: 250 nM; IC50 [26]: 290 nM |
| COc1cc(NS(=O)(=O)c2ccc(N3CCNC3=O)cc2)cc(OC)c1OC | 51 nM | 19 nM | 170 nM | 21 nM | Active | 0.89 | 17 nM | 18 nM | 38 nM | Active | 23 nM | 58 nM | 21 nM | 74% | > 250 nM | 13 nM | 12% | >11 | > 250 nM | 22 nM | growth inhibition (GI) [11]: 25%; Ratio IC50 [22]: >1.3; Activity [23]: 12%; mortality [24]: 40%; IC50 [25]: 190 nM; IC50 [26]: 45 nM |
| COc1cc(NS(=O)(=O)c2ccc(N3CCNC3=O)cc2)cc(OC)c1 | 700 nM | 110 nM | 220 nM | 110 nM | Active | 0.67 | 150 nM | 170 nM | 200 nM | Active | 170 nM | 280 nM | 78 nM | 59% | 690 nM | 60 nM | 28% | 5.9 | 1010 nM | 170 nM | growth inhibition (GI) [11]: 31%; Ratio IC50 [22]: 2.1; Activity [23]: 13%; mortality [24]: 13%; IC50 [25]: 330 nM; IC50 [26]: 340 nM |
| COc1cccc(NS(=O)(=O)c2ccc(N3CCNC3=O)cc2)c1 | 650 nM | 230 nM | 200 nM | 240 nM | Active | 0.61 | 200 nM | 120 nM | 250 nM | Active | 260 nM | 370 nM | 120 nM | 61% | 450 nM | 65 nM | 29% | 2.7 | 700 nM | 240 nM | growth inhibition (GI) [11]: 41%; Ratio IC50 [22]: 1.4; Activity [23]: 10%; mortality [24]: 16%; IC50 [25]: 330 nM; IC50 [26]: 730 nM |
| Cc1ccc(C)c(NS(=O)(=O)c2ccc(N3CCNC3=O)cc2)c1 | 1610 nM | 72 nM | 54 nM | 81 nM | Active | 0.7 | 65 nM | 48 nM | 79 nM | Active | 74 nM | 86 nM | 46 nM | 79% | 110 nM | 27 nM | 20% | 1.6 | 120 nM | 72 nM | inhibition [11]: inactive; Ratio IC50 [22]: 1.4; Activity [23]: 1%; mortality [24]: 27%; IC50 [25]: 77 nM; IC50 [26]: 110 nM |
| Cc1cc(C)cc(NS(=O)(=O)c2ccc(N3CCNC3=O)cc2)c1 | 430 nM | 110 nM | 120 nM | 110 nM | Active | 0.57 | 150 nM | 100 nM | 210 nM | Active | 170 nM | 260 nM | 82 nM | 78% | 250 nM | 63 nM | 21% | 2.4 | 400 nM | 190 nM | inhibition [11]: inactive; Ratio IC50 [22]: 1.2; Activity [23]: 1%; mortality [24]: 8%; IC50 [25]: 210 nM; IC50 [26]: 1220 nM |
| O=C1NCCN1c1ccc(S(=O)(=O)Nc2cccc(Cl)c2)cc1 | 230 nM | 69 nM | 58 nM | 77 nM | Active | 0.6 | 68 nM | 79 nM | 78 nM | Active | 77 nM | 190 nM | 55 nM | 62% | 150 nM | 25 nM | 33% | 2.2 | 170 nM | 70 nM | inhibition [11]: inactive; Ratio IC50 [22]: 1.6; Activity [23]: 5%; mortality [24]: 8%; IC50 [25]: 96 nM; IC50 [26]: 200 nM |

From ChEMBL document CHEMBL1909507, “Substituted phenyl 4-(2-oxoimidazolidin-1-yl)benzenesulfonamides as antimitotics. Antiproliferative, antiangiogenic and antitumoral activity, and quantitative structure-activity relationships” (Eur J Med Chem, 2011)
